In ChEMBL document CHEMBL4118127, “Structure activity relationship studies on rhodanines and derived enethiol inhibitors of metallo-β-lactamases” (Bioorg Med Chem, 2018):
Activity calls are given as the source filed them.

How the values were obtained:
[1] = target: Beta-lactamase (Escherichia coli K-12) (UniProt P00811); assay: Inhibition of recombinant Escherichia coli AmpC assessed as residual activity at 200 uM using FC5 as substrate preincubated at 10 to 300 mins followed by substrate addition
Beta-lactamase (Escherichia coli K-12), sequence (P00811 whole entry, the tested form may be a part): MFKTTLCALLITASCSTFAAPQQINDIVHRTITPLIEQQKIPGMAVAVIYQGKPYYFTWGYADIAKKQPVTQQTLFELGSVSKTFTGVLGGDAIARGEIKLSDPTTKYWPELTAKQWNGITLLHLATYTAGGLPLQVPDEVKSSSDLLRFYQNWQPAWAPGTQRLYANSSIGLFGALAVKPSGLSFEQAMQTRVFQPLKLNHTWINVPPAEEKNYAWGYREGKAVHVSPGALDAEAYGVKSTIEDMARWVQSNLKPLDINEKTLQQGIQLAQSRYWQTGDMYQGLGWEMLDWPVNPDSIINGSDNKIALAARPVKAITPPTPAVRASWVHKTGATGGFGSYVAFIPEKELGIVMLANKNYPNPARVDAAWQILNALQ

[2] = target: Beta-lactamase OXA-10 (Pseudomonas aeruginosa) (UniProt P14489); assay: Inhibition of recombinant Pseudomonas aeruginosa OXA-10 using FC5 as substrate assessed as residual activity at 200 uM
Beta-lactamase OXA-10 (Pseudomonas aeruginosa), sequence (P14489 whole entry): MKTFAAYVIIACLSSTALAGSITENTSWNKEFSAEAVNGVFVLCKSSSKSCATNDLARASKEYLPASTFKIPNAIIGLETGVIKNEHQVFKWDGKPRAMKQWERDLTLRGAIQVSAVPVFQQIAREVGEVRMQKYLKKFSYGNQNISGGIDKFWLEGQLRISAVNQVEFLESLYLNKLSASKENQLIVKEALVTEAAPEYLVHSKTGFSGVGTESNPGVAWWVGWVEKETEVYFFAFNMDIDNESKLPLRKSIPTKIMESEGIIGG

[3] = target: Beta-lactamase CTX-M (Escherichia coli) (UniProt Q9EXV5); assay: Inhibition of recombinant Escherichia coli EO516 N-terminal His6-tagged CTX-M using FC5 as substrate at 200 uM preincubated at 10 to 300 mins followed by substrate addition
[4] = target: Beta-lactamase OXA-10 (Pseudomonas aeruginosa) (UniProt P14489); assay: Inhibition of recombinant Pseudomonas aeruginosa OXA-10 at 200 uM using FC5 as substrate
Bacteria [5] = assay: Inhibition of recombinant bacterial IMP1 expressed in Escherichia coli BL21 (DE3) cells using FC4-FC5 as substrate assessed as residual activity at 100 uM by fluorescence-based assay
How it was run: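 IMP-1 was incubated with inhibitor for 10 min before substrate was added. Residual activity was calculated from the initial rate of FC5 hydrolysis.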

[6] = target: Beta-lactamase TEM (Bacteria) (UniProt P62593); assay: Inhibition of recombinant N-terminal His-tagged Escherichia coli TEM1 (24 to 286 residues) expressed in Escherichia coli BL21(DE3) at 200 uM using FC5 as substrate
Beta-lactamase TEM (Bacteria), sequence (P62593 whole entry, the tested form may be a part): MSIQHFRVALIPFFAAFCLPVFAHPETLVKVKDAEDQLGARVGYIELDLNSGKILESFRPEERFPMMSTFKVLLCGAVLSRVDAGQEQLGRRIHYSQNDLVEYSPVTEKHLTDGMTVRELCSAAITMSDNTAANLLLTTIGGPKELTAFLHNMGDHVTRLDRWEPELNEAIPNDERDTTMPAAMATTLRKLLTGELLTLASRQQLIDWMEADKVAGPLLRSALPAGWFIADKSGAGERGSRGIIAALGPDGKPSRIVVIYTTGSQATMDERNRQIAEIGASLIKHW

[7] = target: Beta-lactamase (Escherichia coli K-12) (UniProt P00811); assay: Inhibition of recombinant Escherichia coli AmpC at 200 uM using FC5 as substrate preincubated at 10 to 300 mins followed by substrate addition
Bacteria [8] = assay: Inhibition of recombinant full-length bacterial His6-tagged VIM2 (27 to 266 residues) expressed in Escherichia coli BL21 (DE3) cells using FC4-FC5 as substrate assessed as residual activity at 100 uM by fluorescence-based assay
[9] = target: T1, Metallo-beta-lactamase type 2 (Bacillus cereus) (UniProt P04190); assay: Inhibition of recombinant bacterial BC2 expressed in Escherichia coli BL21 (DE3) cells at 100 uM using FC4-FC5 as substrate by fluorescence-based assay
T1 sequence (whole entry): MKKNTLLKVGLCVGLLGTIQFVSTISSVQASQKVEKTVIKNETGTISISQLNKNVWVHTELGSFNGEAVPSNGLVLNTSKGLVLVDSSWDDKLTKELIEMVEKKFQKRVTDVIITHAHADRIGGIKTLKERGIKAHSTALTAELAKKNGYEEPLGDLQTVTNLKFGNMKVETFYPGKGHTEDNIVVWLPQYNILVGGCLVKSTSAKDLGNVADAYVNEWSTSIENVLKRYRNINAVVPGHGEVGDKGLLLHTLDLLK

[10] = target: Metallo-beta-lactamase type 2 (Aeromonas hydrophila) (UniProt P26918); assay: Inhibition of Aeromonas hydrophila CphA at 100 uM using fluorogenic cephalosporin as substrate
Metallo-beta-lactamase type 2 (Aeromonas hydrophila), sequence (P26918 whole entry): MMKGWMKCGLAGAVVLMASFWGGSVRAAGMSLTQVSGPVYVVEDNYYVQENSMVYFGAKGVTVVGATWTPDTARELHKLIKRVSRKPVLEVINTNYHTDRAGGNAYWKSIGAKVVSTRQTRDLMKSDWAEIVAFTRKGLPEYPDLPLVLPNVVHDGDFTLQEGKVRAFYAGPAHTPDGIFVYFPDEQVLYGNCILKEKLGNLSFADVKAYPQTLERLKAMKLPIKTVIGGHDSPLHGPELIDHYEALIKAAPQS

Bacteria [11] = assay: Inhibition of recombinant bacterial IMP1 expressed in Escherichia coli BL21 (DE3) cells at 100 uM using FC4-FC5 as substrate by fluorescence-based assay
Bacteria [12] = assay: Inhibition of recombinant bacterial NDM1 expressed in Escherichia coli BL21 (DE3) cells at 100 uM using FC5 as fluorogenic reporter substrate preincubated at 10 to 300 mins followed by substrate addition
Bacteria [13] = assay: Inhibition of recombinant full-length bacterial His6-tagged SPM1 (29 to 276 residues) expressed in Escherichia coli BL21 (DE3) cells at 100 uM using FC4-FC5 as substrate by fluorescence-based assay
Bacteria [14] = assay: Inhibition of recombinant full-length bacterial His6-tagged VIM2 (27 to 266 residues) expressed in Escherichia coli BL21 (DE3) cells at 100 uM using FC4-FC5 as substrate by fluorescence-based assay
[15] = target: Beta-lactamase TEM (Bacteria) (UniProt P62593); assay: Inhibition of recombinant N-terminal His-tagged Escherichia coli TEM1 (24 to 286 residues) expressed in Escherichia coli BL21(DE3) using FC5 as substrate assessed as residual activity at 200 uM

Row | Compound | inhibition [3] | inhibition [4] | Activity (Bacteria [5]) | inhibition [6] | inhibition [7] | Activity (Bacteria [8]) | further results
1 | CN1CCN(NC(=O)CN2C(=O)/C(=C/c3c4ccccc4cc4ccccc34)SC2=S)CC1 | – | – | – | – | – | – | Activity [1]: 1%; Activity [2]: 41%
2 | CC1=N/C(=C\c2ccc(F)cc2)C(=O)O1 | inactive | inactive | 100% | inactive | inactive | 100% | –
3 | O=C(O)C(O)Cc1ccccc1 (stereo unspecified) | – | – | – | – | – | – | inhibition [9]: inactive; inhibition [10]: inactive; inhibition (Bacteria [11]): inactive; inhibition (Bacteria [12]): inactive; inhibition (Bacteria [13]): inactive; inhibition (Bacteria [14]): inactive
4 | O=C(O)C(O)c1ccccc1 (stereo unspecified) | – | – | – | – | – | – | inhibition [9]: inactive; inhibition [10]: inactive; inhibition (Bacteria [11]): inactive; inhibition (Bacteria [12]): inactive; inhibition (Bacteria [13]): inactive; inhibition (Bacteria [14]): inactive
5 | O=P(O)(O)C(S)c1ccc(Br)cc1F (stereo unspecified) | inactive | inactive | 100% | inactive | inactive | 100% | –
6 | O=C(O)/C(S)=C/c1c2ccccc2cc2ccccc12 | – | – | – | – | – | – | Activity [15]: 40%
7 | O=C(O)/C(O)=C/c1ccc(F)cc1 | inactive | inactive | 100% | inactive | inactive | 100% | –
8 | O=P(O)(O)C(O)c1ccc(Br)cc1F (stereo unspecified) | inactive | inactive | 100% | inactive | inactive | 100% | –
9 | COc1ccc(/C=C2\SC(=S)N(CC(=O)NN3CCN(C)CC3)C2=O)cc1 | inactive | inactive | – | inactive | inactive | – | –
10 | O=C(O)/C(S)=C/c1ccccc1I | inactive | inactive | – | inactive | inactive | – | –
11 | O=C(O)/C(S)=C/c1ccc(Br)cc1 | inactive | inactive | – | inactive | inactive | – | –
